Laboratory results: ChEMBL document CHEMBL1135748, “4-Substituted D-glutamic acid analogues: the first potent inhibitors of glutamate racemase (MurI) enzyme with antibacterial activity” (J Med Chem, 2002)
In brackets after ≈: the same amount, converted by molar mass.

Assays:
[1] = Inhibitory activity against recombinant Glutamate Racemase from Streptococcus pneumoniae expressed in Escherichia coli
How it was run: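 Enzyme purified by Ni(II) IMAC, imidazole gradient, from E. coli paste overexpressing the S. pneumoniae racemase; dialysed into Tris-HCl pH 7.8 with β-mercaptoethanol. Enzyme (6 µg mL-1) with 10 mM L-glutamate, inhibitor added before enzyme, 15 min at room temperature. Quenched with Marfey's reagent; derivatised 60 min at 40 °C. D/L-Glu separated by C18 HPLC, A340. Conversion from D/(D+L) peak areas over decreasing inhibitor concentrations gives IC50.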

[2] = system: Streptococcus pneumoniae; assay: In vitro whole cell growth inhibition against PN-R6 strain of Streptococcus pneumoniae; type: functional
How it was run: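 NCCLS microtiter broth dilution. Compounds in DMSO, 2-fold serial dilutions from 250 to 0.25 µg/mL in Mueller–Hinton II broth plus 5% lysed horse blood. Inoculum 5 × 10^5 CFU/mL; final DMSO 2.5%. Incubated overnight at 35 °C. MIC is the lowest concentration visibly inhibiting growth.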

[3] = system: Moraxella catarrhalis; assay: Antibacterial activity against Moraxella catarrhalis BC-1 strain; type: functional
[4] = system: Streptococcus pneumoniae; assay: Antibacterial activity against Streptococcus pneumoniae Park1 strain; type: functional
[5] = system: Streptococcus pneumoniae; assay: Antibacterial activity against Streptococcus pneumoniae R6 strain; type: functional
[6] = system: Staphylococcus aureus; assay: Antibacterial activity against Staphylococcus aureus 027 strain; type: functional

IC50 [1] [µg/mL]	MIC [2] [µg/mL]	MIC [3] [µg/mL]	MIC [4] [µg/mL]	MIC [5] [µg/mL]	MIC [6] [µg/mL]	SMILES
6.3	31.3 (≈ 99 µM)					N[C@H](C[C@H](Cc1ccccc1Br)C(=O)O)C(=O)O
46.3	125 (≈ 377 µM)					N[C@H](C[C@H](Oc1ccc(Oc2ccccc2)cc1)C(=O)O)C(=O)O
26.5	62.5 (≈ 261 µM)					N[C@H](C[C@H](Oc1ccccc1)C(=O)O)C(=O)O
0.49	15.6 (≈ 42 µM)					N[C@H](C[C@H](Cc1ccc(NC(=O)Nc2ccccc2)cc1)C(=O)O)C(=O)O
0.036	0.24 (≈ 0.818 µM)	> 250	0.24 (≈ 0.818 µM)	0.24 (≈ 0.818 µM)	> 250	N[C@H](C[C@H](Cc1cc2ccccc2s1)C(=O)O)C(=O)O
0.1	0.25 (≈ 0.87 µM)	62.5 (≈ 218 µM)	3.9 (≈ 13.6 µM)	0.25 (≈ 0.87 µM)	> 250	N[C@H](C[C@H](Cc1ccc2ccccc2c1)C(=O)O)C(=O)O
5.6	3.9 (≈ 13.6 µM)					N[C@H](C[C@H](Cc1cccc2ccccc12)C(=O)O)C(=O)O
0.1	0.4 (≈ 1.52 µM)					N[C@H](C[C@H](C/C=C/c1ccccc1)C(=O)O)C(=O)O
0.078	1 (≈ 3.19 µM)					N[C@H](C[C@H](Cc1ccc(-c2ccccc2)cc1)C(=O)O)C(=O)O
0.42	7.8 (≈ 21.5 µM)					N[C@H](C[C@H](Cc1ccc(-c2ccc3ccccc3c2)cc1)C(=O)O)C(=O)O
9.8	62.5 (≈ 226 µM)					N[C@H](C[C@H](Cc1cc2ccccc2[nH]1)C(=O)O)C(=O)O
0.5	0.24 (≈ 0.791 µM)					N[C@H](C[C@H](Cc1cccc(-c2ccco2)c1)C(=O)O)C(=O)O
0.7	0.5 (≈ 1.6 µM)					N[C@H](C[C@H](Cc1cccc(-c2ccccc2)c1)C(=O)O)C(=O)O
> 100	> 250					N[C@H](C[C@H](Cc1ccccc1-c1ccccc1)C(=O)O)C(=O)O
0.65	3.9 (≈ 10.6 µM)					N[C@H](C[C@H](Cc1ccc(-c2cc3ccccc3s2)cc1)C(=O)O)C(=O)O
0.3	0.5 (≈ 2.11 µM)					N[C@H](C[C@H](Cc1ccccc1)C(=O)O)C(=O)O
8.2	31.3 (≈ 99.3 µM)					N[C@H](C[C@H](Oc1ccc(-c2ccccc2)cc1)C(=O)O)C(=O)O
10.2	> 250					N[C@H](C[C@H](Cc1ccc(NS(=O)(=O)c2ccccc2)cc1)C(=O)O)C(=O)O
0.5	0.5 (≈ 1.6 µM)					N[C@H](C[C@H](C/C=C/c1ccc2ccccc2c1)C(=O)O)C(=O)O
0.1	0.24 (≈ 0.866 µM)					N[C@H](C[C@H](Cc1cc2ccccc2o1)C(=O)O)C(=O)O
0.3	0.5 (≈ 1.35 µM)					N[C@H](C[C@H](Cc1cccc(-c2cc3ccccc3s2)c1)C(=O)O)C(=O)O
0.1	0.5 (≈ 1.87 µM)					COc1ccc(C[C@@H](C[C@@H](N)C(=O)O)C(=O)O)cc1
0.37	2 (≈ 7.65 µM)					N[C@H](C[C@H](CC#Cc1ccccc1)C(=O)O)C(=O)O
7.1	3.9 (≈ 14.4 µM)					N[C@H](C[C@H](Cc1ccccc1Cl)C(=O)O)C(=O)O
1.7	7.8 (≈ 26.6 µM)					N[C@H](C[C@H](Cc1csc2ccccc12)C(=O)O)C(=O)O
9.4	62.5 (≈ 223 µM)					N[C@H](C[C@H](CNC(=O)c1ccccc1)C(=O)O)C(=O)O
0.5	3.9 (≈ 14.7 µM)					N[C@H](C[C@H](CCCc1ccccc1)C(=O)O)C(=O)O

Continued, compound first:

SMILES	IC50 [1] [µg/mL]	MIC [2] [µg/mL]	MIC [3] [µg/mL]	MIC [4] [µg/mL]	MIC [5] [µg/mL]	MIC [6] [µg/mL]
COc1cc(C[C@@H](C[C@@H](N)C(=O)O)C(=O)O)cc(OC)c1OC	81	> 250				
N[C@H](C[C@H](Cc1cc(C(F)(F)F)cc(C(F)(F)F)c1)C(=O)O)C(=O)O	> 100	> 250				
N[C@H](C[C@H](Cc1cccc(Br)c1)C(=O)O)C(=O)O	0.13	0.5 (≈ 1.58 µM)				
N[C@H](C[C@H](Cc1ccc(-c2ccsc2)cc1)C(=O)O)C(=O)O	0.32	0.24 (≈ 0.751 µM)				
N[C@H](C[C@H](Cc1cccc(Cl)c1)C(=O)O)C(=O)O	3.4	1 (≈ 3.68 µM)				
COc1cccc(C[C@@H](C[C@@H](N)C(=O)O)C(=O)O)c1	0.2	0.5 (≈ 1.87 µM)				
C#CC[C@@H](C[C@@H](N)C(=O)O)C(=O)O	5.5	31.3 (≈ 169 µM)				
CC(C)(C)c1ccc(C[C@@H](C[C@@H](N)C(=O)O)C(=O)O)cc1	0.6	1 (≈ 3.41 µM)				
N[C@H](C[C@H](Cc1cccs1)C(=O)O)C(=O)O	0.1	1 (≈ 4.11 µM)				
N[C@H](C[C@H](Cc1ccc(Cl)cc1)C(=O)O)C(=O)O	0.3	0.5 (≈ 1.84 µM)				
N[C@H](C[C@H](Cc1cccc([N+](=O)[O-])c1)C(=O)O)C(=O)O	5.2	2 (≈ 7.09 µM)				
N[C@H](C[C@H](Cc1ccc(C(F)(F)F)cc1)C(=O)O)C(=O)O	0.8	7.8 (≈ 25.6 µM)				
N[C@H](C[C@H](Cc1nc2ccccc2s1)C(=O)O)C(=O)O	0.38	0.24 (≈ 0.815 µM)				
N[C@H](C[C@H](Cc1ccc([N+](=O)[O-])cc1)C(=O)O)C(=O)O	5.2	2 (≈ 7.09 µM)				
N[C@H](C[C@H](Cc1sc2ccccc2c1Cl)C(=O)O)C(=O)O	0.01	0.5 (≈ 1.53 µM)				
N[C@H](C[C@H](Cc1cccc(C(F)(F)F)c1)C(=O)O)C(=O)O	0.8	0.5 (≈ 1.64 µM)				
N[C@H](C[C@H](Cc1cc(Cl)cc(Cl)c1)C(=O)O)C(=O)O	3	3.9 (≈ 12.7 µM)				
N[C@H](C[C@H](CCCC1CCCCC1)C(=O)O)C(=O)O	0.6	2 (≈ 7.37 µM)				
N[C@H](C[C@H](C/C=C/C=C/c1ccccc1)C(=O)O)C(=O)O	9.1	3.9 (≈ 13.5 µM)				
